High-throughput results: PubChem, several laboratories
E coli WT exp = E. coli BW25113 growth inhibition, expanded screen; AID 710; OD600 absorbance; growth inhibition, % at 100 µM; 0.15% of 98,000 active;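 active means growth inhibition above about 50% at one test dose, limit read from the data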;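 further: growth measured after 20 h incubation at 37 °C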
tolC growth inh = blocks growth of E. coli BW25113 tolC mutant. 2.2% of 65,000 active. OD615. AID 573. growth inhibition, % at 10 µM (by protocol);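 active means growth inhibition at or above a cutoff equal to the mean over every tested compound plus 3 SD, cut at about 60% in these data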;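 further: growth measured after 20 h incubation at 37 °C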
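Material: E. coli BW25113 ΔtolC::kan, tolC deletion mutant strain. Measure: percent growth inhibition. Schedule: 37 °C, 20 h exposure. Doses: single-point testing at 10 µM. Signal: A615 absorbance measurement. Buffer or medium: kanamycin-containing LB broth (50 µg/mL).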
CYP2C9 inh = human CYP2C9 inhibition; P11712; CYP2C9 Supersomes, luciferin-H conversion, luminescence; inhibition, % at 5 µM; 20% of 96,000 active; AID 777;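 active means blocking of liver enzyme CYP2C9 beyond about 50% at 5 µM, limit read from the data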
CYP2C9 activ = increases human cytochrome P450 2C9 activity | P11712 | recombinant CYP2C9, luciferin-H conversion, luminescence; stronger effect = higher value; factor 1 = untreated enzyme, 0 = blocked | activation factor at 5 µM | 1.4% of 96,000 active;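 active means activation factor of 2 or more for CYP2C9 at a 5 µM dose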;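 further: 0 = sulfaphenazole-blocked wells and 1 = vehicle-only wells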
CYP2C19 inhib = human CYP2C19 inhibition; 21% of 96,000 active; inhibition, % at 5 µM; AID 778; CYP2C19 Supersomes, luciferin-H EGE luminescence, 30 min; P33261;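 active means CYP2C19 inhibition above a set limit at 5 µM in the primary screen, cut at about 50% in these data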;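 further: plate controls were negative control wells for no effect and 2.5 mM tranylcypromine positive control for full effect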
Target sequence (P33261 whole entry, looked up): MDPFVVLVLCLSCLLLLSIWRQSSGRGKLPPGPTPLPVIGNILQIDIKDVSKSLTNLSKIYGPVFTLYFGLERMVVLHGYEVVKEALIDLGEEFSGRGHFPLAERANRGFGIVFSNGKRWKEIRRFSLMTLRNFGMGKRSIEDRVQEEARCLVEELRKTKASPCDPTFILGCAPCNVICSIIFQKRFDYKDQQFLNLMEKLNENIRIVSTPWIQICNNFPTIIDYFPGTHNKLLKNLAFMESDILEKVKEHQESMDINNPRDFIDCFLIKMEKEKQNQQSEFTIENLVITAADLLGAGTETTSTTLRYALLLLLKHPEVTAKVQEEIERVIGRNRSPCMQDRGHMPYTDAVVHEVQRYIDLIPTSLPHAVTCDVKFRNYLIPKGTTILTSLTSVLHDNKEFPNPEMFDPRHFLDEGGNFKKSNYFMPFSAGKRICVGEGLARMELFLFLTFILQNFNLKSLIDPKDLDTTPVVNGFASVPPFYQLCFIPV
CYP2C19 activ = increases human CYP2C19 enzyme activity. activation factor at 5 µM. 96,000 tested, under 10 active. AID 1025. P33261. recombinant CYP2C19, luciferin-H EGE luminescence; stronger effect = higher value; 0 = fully inhibited enzyme, 1 = untreated enzyme;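 active means activation factor of at least 2 at 5 µM in the primary screen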;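 further: 0 = wells with 2.5 mM tranylcypromine and 1 = vehicle-only wells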
Active calls of the source: *; . = no result shown. Most compounds without a hit are left out; they make up all but 29% or so of the library.

SMILES	E coli WT exp	tolC growth inh	CYP2C9 inh	CYP2C9 activ	CYP2C19 inhib	CYP2C19 activ
CC(C)NCC(O)COc1ccc(CCOCC2CC2)cc1 (stereo unspecified)	.	12.5	.	.	.	.
COc1cc(CNCc2ccco2)ccc1OCc1ccccc1	8.0	.	-13.1	1.1	52.3*	0.5
COc1ccccc1NC(=O)c1ccc(-c2ccccc2F)o1	-5.0	15.6	-2.1	1	3.6	1
Cc1ccn2cc(CNS(=O)(=O)c3ccc(Cl)s3)nc2c1	1.0	10.4	22.9	0.8	29.7	0.7
CCC(=O)N1CCN(c2ccccc2NC(=O)COc2cccc(C)c2)CC1	6.0	37.8	57.8*	0.4	40.2	0.6
CCOC(=O)c1sc(NS(=O)(=O)c2ccc(C)cc2)nc1C	-1.0	.	77.1*	0.2	42.4	0.6
COCCNC(=S)NC1CC2CCCC(C1)N2Cc1ccco1 (stereo unspecified)	3.0	.	17.1	0.8	45.6	0.5
COC(=O)c1c(NC(=O)C2(C)Cc3ccccc3C(=O)O2)sc2c1CCCC2 (stereo unspecified)	-11.0	.	55.9*	0.4	60.5*	0.4
CCCCN(C)C(=O)c1sc2ncn(CC)c(=O)c2c1C	0.0	-8.4	-4.4	1	-19.6	1.2
O=C(NCc1ccc(Cl)cc1)c1noc2c1CCCC2	6.0	7.0	78.0*	0.2	64.0*	0.4
Cc1ccc(C2C(C(=O)c3cccs3)=C(O)C(=O)N2CCN2CCOCC2)o1 (stereo unspecified)	2.0	-9.5	-16.9	1.2	-16.6	1.2
Cc1cc(C)c(C#N)c(SC(F)F)n1	-2.0	.	-23.4	1.2	-3.6	1
CCOC(=O)CSc1nnc([C@@H](NC(=O)OC(C)(C)C)C(C)C)o1	4.0	-13.0	2.2	1	5.5	0.9
Cc1ccc(OCC(=O)N/N=C\c2cn(C)c3ccccc23)c([N+](=O)[O-])c1	-5.0	.	-7.2	1.1	21.5	0.8
O=C1CCCCCN1CP(=O)(O)CN1CCOCC1	.	-6.9	1.9	1	1.7	1
Cc1cccc(N2CCN(C(=O)CCCOc3ccccc3)CC2)c1C	0.0	31.8	80.9*	0.2	74.7*	0.3
CC(C)c1[nH]nc2c1C(Cc1ccccc1)C(C#N)=C(N)O2 (stereo unspecified)	14.0	25.9	57.3*	0.4	95.2*	0
Cc1occc1C(=O)NCCc1cccc(Cl)c1	8.0	.	63.6*	0.4	91.6*	0.1
O=C(CC(c1ccccc1)c1ccccc1)Nc1ncn[nH]1	7.0	11.4	83.2*	0.2	50.3*	0.5
CCCS(=O)(=O)NCCc1cc2ccc(C)cc2[nH]c1=O	.	-32.9	.	.	.	.
COC(=O)c1cc2occc2n1CC(=O)Nc1ccc(OC)c(OC)c1	-1.0	-3.7	16.4	0.8	32.9	0.7
O=C(Cc1ccccc1)NCCSCc1ccc(Cl)cc1	8.0	.	62.7*	0.4	26.8	0.7
Cc1cc(C)n2nc(SCc3cc(=O)oc4ccc5ccccc5c34)nc2n1	-1.0	.	5.6	0.9	-6.4	1.1
CCC(CO)n1c(SCc2cc(=O)oc3cc(C)ccc23)nc2ccccc2c1=O (stereo unspecified)	-6.0	.	98.1*	0	96.9*	0
Cc1ccccc1NC(=S)NNC(=O)c1csc2c1CCC(C)C2 (stereo unspecified)	-4.0	.	66.3*	0.3	97.9*	0
SMILES	E coli WT exp	tolC growth inh	CYP2C9 inh	CYP2C9 activ	CYP2C19 inhib	CYP2C19 activ
COc1ccc2cc(CN(Cc3cccnc3)Cc3nnnn3Cc3ccccc3)c(=O)[nH]c2c1	-6.0	30.9	89.8*	0.1	93.1*	0.1
Cc1cccc(NC(=S)N(CCN(C)C)C(C)c2ccccn2)c1 (stereo unspecified)	3.0	.	2.1	1	12.2	0.9
CC(=O)NCc1ccc(-c2csc(N)n2)s1	2.0	-12.9	10.9	0.9	-2.1	1
Cc1cc(C(=O)OCC(=O)NC(=O)NC(C)(C)C)c(C)o1	3.0	10.9	6.5	0.9	31.0	0.7
CCc1ccc(OCC(=O)NCc2ccco2)c(Br)c1	15.0	10.9	72.1*	0.3	87.0*	0.1
O=C(NCCc1ccccc1)C1CCN(S(=O)(=O)c2cccc3nonc23)CC1	2.0	8.9	-127.9	2.3*	18.6	0.8
Cc1nc2c(Br)cc(Br)cc2cc1O	14.0	.	62.2*	0.4	28.8	0.7
COc1ccccc1CN1C(=S)SC(C)(C)C1NO (stereo unspecified)	-2.0	26.2	68.2*	0.3	91.0*	0.1
COc1ccc(NC(=O)CN(C)S(=O)(=O)c2ccccc2)cc1	3.0	.	54.6*	0.5	61.5*	0.4
COc1cc([N+](=O)[O-])ccc1NC(=O)CN(C)C	12.0	.	-14.1	1.1	-6.2	1.1
COc1ccc(C2C(Oc3ccccc3C)C(=O)N2Cc2ccc(F)cc2)cc1OC (stereo unspecified)	-19.0	.	75.5*	0.2	90.2*	0.1
CCOC(=O)C1=C(C)NC(C)=C(C(=O)OCC)C1C(=O)OCC(=O)N1c2ccccc2CC1C (stereo unspecified)	-7.0	.	99.9*	0	92.7*	0.1
COc1cc(C)nc(N2CCCC(C(=O)Nc3cccc(Cl)c3Cl)C2)n1 (stereo unspecified)	-7.0	-2.1	31.8	0.7	15.2	0.8
CCOC(=O)C1CCCN(C(=O)c2cc3ncc(Br)cn3n2)C1 (stereo unspecified)	1.0	-3.5	-3.0	1	1.9	1
CC(C)Oc1ccc(C(=O)N/N=C/c2ccc(-c3ccc(S(=O)(=O)Nc4ncccn4)cc3)o2)cc1	10.0	.	83.8*	0.2	18.9	0.8
COc1ccc(OC(C)C(=O)NCc2cccnc2)cc1 (stereo unspecified)	4.0	-4.2	34.6	0.7	37.4	0.6
CC/C(=N\NC(=O)CSCc1ccc(Cl)cc1)c1ccc2c(c1)OCCO2	-3.0	.	58.7*	0.4	77.5*	0.2
CC(C)Oc1ccc(C2c3c(oc4ccccc4c3=O)C(=O)N2CCCN2CCOCC2)cc1 (stereo unspecified)	3.0	12.4	51.3*	0.5	48.9	0.5
O=C(O)c1cccc(S(=O)(=O)N2CCCC2)c1	-7.0	-19.6	21.2	0.8	6.5	0.9
COc1ccc(S(=O)(=O)Nc2cc(C(=O)NC(C)C)ccc2N2CCOCC2)cc1	0.0	.	58.5*	0.4	54.1*	0.5
c1ccc(Cn2c(-c3cncs3)nc3ccccc32)cc1	9.0	.	94.2*	0.1	72.7*	0.3
Cc1onc(-c2ccccc2)c1C(=O)N/N=C(\N)COc1ccc(Cl)cc1	15.0	.	74.1*	0.3	69.4*	0.3
Cc1nnc(SCC(=O)OC2CC(C)CCC2C(C)C)[nH]c1=O (stereo unspecified)	1.0	.	88.0*	0.1	32.4	0.7
N#C/C(=N\Nc1cccc(Cl)c1)C(=O)c1ccccc1	0.0	.	63.0*	0.4	32.5	0.7
CCC(C(=O)Nc1cnccn1)c1ccccc1 (stereo unspecified)	3.0	-0.5	17.8	0.8	60.2*	0.4
